ERp5 block = blocks human ERp5 reductase activity on insulin. ERp5 insulin aggregation, absorbance 650 nm, 90 min. hit rate 0.05% among 350,000. AID 651711. inhibition, % at 9.99 µM. Q15084;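 active = mean replicate inhibition above about 25%, with every replicate also reaching it, limit read from the data, passing the limit was not always enough; inconclusive = only one of those two criteria met; inactive = neither criterion met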
Target sequence (Q15084 whole entry, looked up): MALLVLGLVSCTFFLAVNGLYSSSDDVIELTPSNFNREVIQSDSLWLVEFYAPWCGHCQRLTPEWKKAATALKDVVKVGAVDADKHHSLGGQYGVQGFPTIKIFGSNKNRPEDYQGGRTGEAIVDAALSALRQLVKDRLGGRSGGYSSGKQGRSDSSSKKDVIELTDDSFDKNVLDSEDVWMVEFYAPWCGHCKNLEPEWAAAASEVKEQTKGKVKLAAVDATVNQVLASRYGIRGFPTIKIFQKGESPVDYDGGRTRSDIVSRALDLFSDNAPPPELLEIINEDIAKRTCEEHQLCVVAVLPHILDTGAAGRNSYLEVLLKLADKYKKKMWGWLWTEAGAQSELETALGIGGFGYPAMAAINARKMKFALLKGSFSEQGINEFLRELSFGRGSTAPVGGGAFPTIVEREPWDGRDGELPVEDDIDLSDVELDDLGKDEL
AF4-AF9 inh = inhibitors of human MLL-AF4/AF9 interaction | inhibition, % at 10 µM | P42568 | AlphaScreen, biotin-AF4 peptide binding to FLAG-AF9 | hit rate 0.47% among 350,000;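 active = every replicate reaching a set inhibition limit, whatever the replicate mean, cut at about 25% in these data; inconclusive = mean inhibition reaches that limit but some replicates miss it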
FN deposit inh = fibronectin deposition inhibition. AH1F fibroblasts, Alexa488-fibronectin deposition fluorescence, overnight. inhibition, % at 12.6 µM. hit rate 0.086% among 350,000;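 active = mean inhibition across replicates of 30% or more, regardless of how many single replicates reach that level; inconclusive = mean under 30% yet at least half of replicates reach 30%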
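test system = AH1F fibroblasts assembling fluorescent fibronectin matrix | quantity = 10000 AH1F cells per well | buffer or medium = DMEM plus 2% serum, read in PBS | doses = single dose, pinned | incubation = 1 h cell attachment, overnight exposure to compound and label | detection = fluorescence at 485 nm excitation, 525 nm emission | read-out basis = inhibition from reduced deposited-fibronectin fluorescence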
PDI inh = PDI (human) enzyme inhibition. P07237. PDI insulin aggregation turbidity, A650, 90 min. inhibition, % at 10 µM. hit rate 0.052% among 350,000. AID 588391;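 active = mean inhibition across replicates of 30% or more, whatever share of single replicates reach that level; inconclusive = mean inhibition below 30% while every single replicate reaches 30%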
FGF22 binding = binders of recombinant human FGF22 by thermal shift; Q9HCT0; SYPRO orange fluorescence; percent of sucrose octasulfate shift, DMSO zero; activity (Tm shift, normalised), % at 9.99 µM; hit rate 1.5% among 340,000;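 active = mean Tm shift, scaled 0 neutral to 100 positive control, at about 1.3% or above, every replicate too, limit read from the data; inconclusive = no clear call, values can overlap the other calls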
Target sequence (Q9HCT0 whole entry, looked up): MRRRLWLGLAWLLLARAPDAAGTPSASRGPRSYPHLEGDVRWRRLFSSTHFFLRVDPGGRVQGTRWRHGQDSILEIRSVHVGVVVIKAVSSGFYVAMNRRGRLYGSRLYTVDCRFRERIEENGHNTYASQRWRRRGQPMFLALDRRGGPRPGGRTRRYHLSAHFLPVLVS
ARNT-TACC3 inh = disruptors of human ARNT/TACC3 interaction. Q9Y6A5. AlphaScreen His-ARNT PAS-B/GST-TACC3 binding, luminescence; TACC3 fragment carries E629A point mutation. inhibition, % at 9.99 µM. hit rate 0.66% among 390,000. AID 623870;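 active = mean inhibition of replicates at least 50% and at least half of replicates each reaching 50%; inconclusive = half or more replicates reach 50% but mean below 50%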
Hits are given with their value; - = inactive; ? = inconclusive; . = not tested or not shown; + = active, no number. Most compounds without a hit are left out; they make up all but 2.1% or so of the library.

SMILES	ERp5 block	AF4-AF9 inh	FN deposit inh	PDI inh	FGF22 binding	ARNT-TACC3 inh
CC(=NNC(=S)Nc1ccc(C)cc1)c1ccccn1	-	-	-	-	-	62
C[C@@H]1CN([C@@H](C)CO)C(=O)c2cc(NC(=O)Cc3ccccc3)ccc2O[C@@H](C)CCCCO[C@@H]1CN(C)S(=O)(=O)c1ccc(F)cc1	.	.	-	.	-	-
CCOc1cc(C(=O)Nc2cccc(C(C)=O)c2)ccc1OCC(=O)N1CCCCC1	-	-	-	-	44	-
O=C(CSc1ncnc2ccccc12)Nc1cccc(S(=O)(=O)N2CCCC2)c1	-	-	-	-	43	-
O=C(Nc1nnc(-c2ccc(Br)cc2)o1)C1=COCCO1	-	-	-	-	.	-
CC(=O)OC1CC2(C)C(C(C)=O)CCC2C2CCC3=CC(=O)CCC3(C)C12 (stereo not given)	-	-	-	-	43	-
CCCCSc1n[nH]c(=S)c2nc[nH]c12	-	-	-	-	43	-
O=C(COC(=O)C1CC1)Nc1ncc(C(F)(F)F)cc1Cl	-	-	-	-	44	-
CCNC(=O)[C@H]1[C@H](CO)[C@H]2Cn3c(ccc(C4=CCCC4)c3=O)[C@@H]1N2Cc1ccccc1	.	-	.	.	.	.
O=C(CN1CCC(NC(=O)c2ccccc2F)CC1)Nc1ccc2c(c1)OCCO2	-	-	-	-	43	-
C[C@H](CO)N1C[C@H](C)[C@H](CN(C)C(=O)c2ccc(F)cc2)Oc2cc(-c3cccc(C#N)c3)ccc2S1(=O)=O	-	-	.	.	-	-
CCCC(=O)N1CC2(CCN(C(=O)C3CCC3)CC2)c2c(n(C)c3cc(OC)ccc23)[C@@H]1CO	.	-	.	.	-	.
Cc1ccc(S(=O)(=O)N2CC[C@H]3[C@H](CO)Nc4ccc(-c5cccc(C(=O)N(C)C)c5)cc4[C@H]32)cc1	-	-	31	.	-	-
Cn1c(-c2csc(-c3ccccc3)n2)n[nH]c1=S	-	-	-	-	44	-
CCN(CC)c1ccc(/C=N/NC(=O)c2cccc(S(=O)(=O)N3CCOCC3)c2)c(O)c1	-	-	-	-	43	-
COc1cccc(NC(=O)C[C@H]2CC[C@@H]3[C@H](COc4ccc(NC(=O)C5CCCC5)cc4C(=O)N3C)O2)c1	.	.	-	.	.	.
C/C=C/c1ccc([C@@H]2[C@H](CO)N(C(=O)CC)C23CN(C(=O)c2ccccc2)C3)cc1	-	-	.	.	-	.
N[C@@H](C(=O)N[C@@H]1C(=O)N2C(C(=O)O)=C(Cl)CS[C@H]12)c1ccccc1	-	-	-	-	-	40
NC(=NCCc1c[nH]c2ccccc12)NS(=O)(=O)c1ccc2ccccc2c1	.	.	-	-	.	-
COc1ccc2cc(C#N)c(Nc3cccc(F)c3)nc2c1	-	-	-	-	44	-
COc1ccc2c3c(n(C)c2c1)[C@@H](CO)N(CC1CCCC1)CC31CCN(C(C)=O)CC1	-	-	.	.	-	.
CC(C)c1ccc(NC(=O)CN2C(=O)NC(Cc3c[nH]c4ccccc34)C2=O)cc1 (stereo not given)	-	?	-	-	-	-
Cc1ccc(C2(C)NC(=O)N(CC(=O)c3ccc4c(c3)OCCO4)C2=O)cc1 (stereo not given)	-	-	.	-	-	-
CC(C)NCC(O)COc1ccc(Br)cc1 (stereo not given)	-	-	-	-	44	.
CC(C)CNC(CC(=O)Nc1cccc([N+](=O)[O-])c1)C(=O)O (stereo not given)	.	.	-	-	.	-
SMILES	ERp5 block	AF4-AF9 inh	FN deposit inh	PDI inh	FGF22 binding	ARNT-TACC3 inh
C[C@H](CO)N1C[C@H](C)[C@@H](CN(C)Cc2ccc(C(=O)O)cc2)OCCCC[C@H](C)Oc2ccc(N(C)C)cc2C1=O	.	.	-	.	.	.
CCc1ccc(C(=O)CN2C(=O)NC(C)(c3ccc(C)cc3)C2=O)cc1 (stereo not given)	-	-	-	-	43	-
C/C=C/c1ccc([C@@H]2[C@H](CO)N(Cc3ccccn3)[C@H]2CNC(C)=O)cc1	-	-	-	.	-	37
Nc1n[nH]c2cc(=O)n(-c3cccc(C(F)(F)F)c3)nc12	-	-	-	-	43	.
C[C@H](O)C#Cc1ccc2c(c1)O[C@@H](CN(C)C(=O)Cc1ccccn1)[C@H](C)CN([C@H](C)CO)S2(=O)=O	-	-	.	.	-	-
Cn1cc(CC(=O)NCc2ccc(F)cc2)c2ccccc21	-	-	-	-	-	-
O=C(NCC1CC1)[C@@H]1[C@@H](CO)[C@@H]2Cn3c(ccc(C4=CCCCC4)c3=O)[C@@H]2N1Cc1ccccc1F	-	-	.	.	.	-
C[C@@H]1CCCCO[C@@H](CN(C)C(=O)Nc2ccc(F)cc2)[C@H](C)CN([C@H](C)CO)C(=O)c2cc(NC(=O)Nc3ccccc3)ccc2O1	-	-	-	.	-	-
CN(C)c1ccc(/C=C/c2ccc3c4ccccc4ccc3[n+]2-c2ccccc2)cc1	-	94	-	-	-	-
C[C@@H]1CCCCO[C@@H](CN(C)C(=O)Nc2ccc3c(c2)OCO3)[C@@H](C)CN([C@@H](C)CO)C(=O)c2cc(NC(=O)C3CCCCC3)ccc2O1	-	-	.	.	-	-
O=C(CN1CCOCC1)Nc1cccc(S(=O)(=O)N2CCCCCC2)c1	-	-	.	-	-	-
Cc1ccccc1Nc1c(-c2ccccn2)nc2ccccn12	-	42	-	-	-	59
Cc1ccc(C(=O)Nc2nc(=O)n(C(=O)CC(C)C)s2)cc1	-	-	.	-	-	-
CCCOc1ccc(CNC(=S)Nc2ccccc2)cc1Cl	-	-	-	-	39.6	-
O=C(NC[C@@H]1CC[C@@H]2[C@@H](CN2Cc2cccc(Cl)c2)O1)C1CC1	-	-	.	.	.	.
CCC(=O)N(C)C[C@@H]1Oc2cc(C3=CCCC3)ccc2S(=O)(=O)N([C@H](C)CO)C[C@H]1C	-	-	.	.	-	-
Cc1cccc(Nc2nc(N)nc(-c3oc4ccccc4c3C)n2)c1	-	-	-	-	39	-
CN(C)C(N)=NCCC[C@H](N)C(=O)O	-	-	.	-	-	+
O=C(O)c1cc2n(n1)C(C(F)(F)F)CC(C1CC1)N2 (stereo not given)	-	.	-	-	43	-
CCOc1cccc(-c2cc(NCCc3ccccn3)n3nccc3n2)c1	-	-	-	-	43.3	.
COc1ccc(N2CCC(CNC(=S)Nc3c(C)cc(C)cc3C)C2)cc1 (stereo not given)	-	-	-	-	-	-
COc1ccc2c3c([nH]c2c1)[C@@H](CO)N(C(=O)c1cnccn1)CC31CCN(C(=O)c2cnccn2)CC1	.	-	.	.	-	.
CC(=O)c1ccc(N(CC(=O)NC2CCCC2)C(=O)c2csnn2)cc1	-	-	-	-	43.6	-
O=c1cc(-c2ccccc2[N+](=O)[O-])oc2ccccc12	-	-	.	-	43	-
CCCC(=O)Nc1ccc2c(c1)OC[C@H](C)N(C(=O)c1ccncc1)C[C@H](C)[C@@H](OC)CN(C)C2=O	-	-	-	.	-	.
COc1ccccc1CNC(=O)C[C@H]1C[C@H]2c3cc(NS(C)(=O)=O)ccc3O[C@H]2[C@H](CO)O1	-	-	-	.	-	-
Cc1nc(CNC(=O)c2cc(COc3c(F)cccc3F)on2)cs1	-	-	-	-	-	-
